From ChEMBL document CHEMBL1157729, “Structure-activity relationship and mechanism of action studies of manzamine analogues for the control of neuroinflammation and cerebral infections” (J Med Chem, 2010)

What was measured:
[1] = test system: Plasmodium berghei; assay: Antiplasmodial activity against Plasmodium berghei NK65 infected in Swiss Webster mice (Mus musculus) assessed as average parasitaemia at 200 mg/kg, perorally administered 1 day after infection measured after 10 days post infection; type: functional; settings: Plasmodium berghei, NK65, route oral
Method in brief: (§1)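 Male Swiss Webster mice (18-20 g, ≥5/group) inoculated i.p. with 2×10^7 P. berghei NK-65 parasitized RBC, given a single oral dose (100 μl, SSV or dilute HCl vehicle); parasitemia by Giemsa-stained tail blood smears days 5–28; activity as % decrease versus untreated controls on day 5.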

[2] = test system: Plasmodium berghei; assay: Antiplasmodial activity against Plasmodium berghei NK65 infected in Swiss Webster mice (Mus musculus) assessed as average parasitaemia at 1.1 mg/kg, perorally administered 1 day after infection for 3 days measured after 10 days post infection; type: functional; settings: route oral
[3] = test system: HeLa; assay: Cell cycle arrest in human HeLa cells assessed as increase in S phase accumulation at 20 uM after 24 hrs by FACS analysis; type: functional
[4] = test system: Plasmodium berghei; assay: Antiplasmodial activity against Plasmodium berghei NK65 infected in Swiss Webster mice (Mus musculus) assessed as average parasitaemia at 5 mg/kg, perorally administered 1 day after infection for 3 days measured after 21 days post infection; type: functional; settings: route oral
[5] = test system: Plasmodium berghei; assay: Antiplasmodial activity against Plasmodium berghei infected in mice (Mus musculus) at 5 mg/kg, subcutaneously administered 1 day post infection for 3 days; type: functional; settings: route subcutaneous
[6] = test system: Plasmodium berghei; assay: Antiplasmodial activity against Plasmodium berghei NK65 infected in Swiss Webster mice (Mus musculus) assessed as average parasitaemia at 3.3 mg/kg, perorally administered 1 day after infection for 3 days measured after 28 days post infection; type: functional; settings: route oral
Method in brief: (§2)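 Male Swiss Webster mice (18-20 g, ≥5/group) inoculated i.p. with 2×10^7 P. berghei NK-65 parasitized RBC; oral dosing (100 μl, SSV or dilute HCl vehicle) once daily for 3 days from day 1; Giemsa-stained tail blood smears days 5–28; inhibition is % decrease versus untreated controls on day 5.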

[7] = test system: Plasmodium yoelii; assay: Antiplasmodial activity against Plasmodium yoelii infected in perorally dosed mice (Mus musculus); type: functional; settings: po
[8] = test system: Plasmodium berghei; assay: Antiplasmodial activity against Plasmodium berghei NK65 infected in Swiss Webster mice (Mus musculus) assessed as average parasitaemia at 3.3 mg/kg, perorally administered 1 day after infection for 3 days measured after 14 days post infection; type: functional; settings: route oral; method in brief: as §2
[9] = species: Mus musculus; assay: Toxicity in Plasmodium berghei NK65 infected Swiss Webster mice (Mus musculus) assessed as weight loss after 5 days post infection; type: organism-based; settings: in vivo, 120 h
[10] = test system: HeLa; assay: Cell cycle arrest in human HeLa cells assessed as decrease in G2/M phase accumulation at 5 uM after 24 hrs by FACS analysis; type: functional; design: scale not given: the % may be the effect or the level left
[11] = test system: Plasmodium berghei; assay: Antiplasmodial activity against Plasmodium berghei NK65 infected in Swiss Webster mice (Mus musculus) at 5 mg/kg, po; type: functional
[12] = test system: Plasmodium berghei; assay: Antiplasmodial activity against Plasmodium berghei NK65 infected in Swiss Webster mice (Mus musculus) assessed as average parasitaemia at 50 mg/kg, perorally administered 1 day after infection measured after 14 days post infection; type: functional; settings: route oral; method in brief: as §1
[13] = test system: Mus musculus; assay: Toxicity in Plasmodium berghei NK65 infected Swiss Webster mice (Mus musculus) assessed as behavioral change at 100 mg/kg, perorally; type: organism-based; design: dose 100 mg/kg, route oral; settings: in vivo, po
Method in brief: (§3)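 P. berghei NK-65 infection in male Swiss Webster mice (18-20 g; 2×10^7 parasitized erythrocytes i.p.; ≥5 per group). A single oral dose of 100 μl, diluted in SSV or 0.01 M HCl, then observation for toxicity signs and body weight. Parasitemia read from Giemsa-stained tail smears from day 5 through day 28. Mice free of parasitemia through day 28 counted as cured.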

[14] = test system: Plasmodium berghei; assay: Antiplasmodial activity against Plasmodium berghei NK65 infected in Swiss Webster mice (Mus musculus) assessed as parasitaemia cure at 5 mg/kg, perorally administered 1 day after infection for 3 days measured after 28 days post infection; type: functional; settings: route oral
[15] = test system: Plasmodium berghei; assay: Antiplasmodial activity against Plasmodium berghei NK65 infected in Swiss Webster mice (Mus musculus) assessed as inhibition of parasitaemia at 50 mg/kg, perorally administered 1 day after infection measured after 5 days post infection; type: functional; settings: route oral; method in brief: as §1
[16] = Antineuroinflammatory activity in LPS-stimulated rat neonatal microglia assessed as inhibition of PMA-induced TXB2 production preincubated 15 mins prior to PMA challenge measured after 70 mins; type: functional, cell-based
[17] = test system: Plasmodium berghei; assay: Antiplasmodial activity against Plasmodium berghei NK65 infected in Swiss Webster mice (Mus musculus) assessed as average parasitaemia at 100 mg/kg, perorally administered 1 day after infection measured after 10 days post infection; type: functional; settings: route oral
[18] = test system: Plasmodium berghei; assay: Antiplasmodial activity against Plasmodium berghei NK65 infected in Swiss Webster mice (Mus musculus) assessed as average parasitaemia at 1.1 mg/kg, perorally administered 1 day after infection for 3 days measured after 28 days post infection; type: functional; settings: route oral; method in brief: as §2
[19] = Antineuroinflammatory activity in LPS-stimulated rat neonatal microglia assessed as inhibition of PMA-induced superoxide anion production preincubated 15 mins prior to PMA challenge measured after 70 mins; type: functional, cell-based
[20] = test system: Mus musculus; assay: Toxicity in Plasmodium berghei NK65 infected Swiss Webster mice (Mus musculus) assessed as weight loss at 300 mg/kg, perorally; type: organism-based; design: dose 300 mg/kg, route oral; settings: in vivo, po; method in brief: as §3
[21] = test system: Plasmodium berghei; assay: Antiplasmodial activity against Plasmodium berghei NK65 infected in Swiss Webster mice (Mus musculus) assessed as inhibition of parasitaemia at 1.1 mg/kg, perorally administered 1 day after infection for 3 days measured after 5 days post infection; type: functional; settings: route oral; method in brief: as §2
[22] = test system: Plasmodium berghei; assay: Antiplasmodial activity against Plasmodium berghei NK65 infected in Swiss Webster mice (Mus musculus) assessed as parasitaemia cure at 200 mg/kg, perorally administered 1 day after infection measured after 28 days post infection; type: functional; settings: Plasmodium berghei, NK65, route oral
Method in brief: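 Male Swiss Webster mice (18-20 g), at least 5 per group, were inoculated ip with 2×10^7 P. berghei NK-65-parasitized red cells from a donor mouse and given a single oral dose (100 μl). Stock was made in SSV or 0.1 M HCl and diluted in SSV or 0.01 M HCl. Parasitemia was read from Giemsa-stained tail blood smears from day 5 to day 28. Cure meant no parasitemia through day 28.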

[23] = test system: Plasmodium berghei; assay: Antiplasmodial activity against Plasmodium berghei NK65 infected in Swiss Webster mice (Mus musculus) assessed as average parasitaemia at 10 mg/kg, perorally administered 1 day after infection for 3 days measured after 10 days post infection; type: functional; settings: route oral
[24] = test system: Plasmodium berghei; assay: Antiplasmodial activity against Plasmodium berghei NK65 infected in Swiss Webster mice (Mus musculus) assessed as parasitaemia cure at 10 mg/kg, perorally administered 1 day after infection for 3 days measured after 28 days post infection; type: functional; settings: route oral
Method in brief: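 Male Swiss Webster mice (18-20 g), at least 5 per group, inoculated i.p. with 2×10^7 P. berghei NK-65-parasitized red cells from a donor mouse. Oral dosing (100 μl, in SSV or 0.01 M HCl dilutions) from day one post-infection on a 3-day schedule (modified Peters test). Giemsa-stained tail-blood smears read from day 5 to day 28. Cure means no parasitemia through day 28.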

[25] = species: Mus musculus; assay: Toxicity in Plasmodium berghei NK65 infected Swiss Webster mice (Mus musculus) assessed as weight loss until day 5 of post infection; type: organism-based; settings: in vivo
[26] = test system: HeLa; assay: Cell cycle arrest in human HeLa cells assessed as increase in S phase accumulation at 5 uM after 24 hrs by FACS analysis; type: functional
[27] = test system: Plasmodium berghei; assay: Antiplasmodial activity against Plasmodium berghei infected in mice (Mus musculus) at 5 mg/kg, perorally administered 1 day post infection for 3 days; type: functional; settings: route oral

O[C@]12C=C(c3nccc4c3[nH]c3ccccc34)[C@@H]3CCN(CCCC/C=C\CC1)C[C@@]31C[C@@H]3/C=C\CCCCN3[C@H]12 [MANZAMINE A]
inhibition in vivo at 200 mg/kg [1]: 0%
inhibition in vivo at 1.1 mg/kg [2]: 11.5%
Activity [3]: 67.2%
inhibition in vivo at 5 mg/kg [4]: 21.7%
Activity [5]: 19.7 days
inhibition in vivo at 3.3 mg/kg [6]: 53.9%
ED50 [7]: 0.57 mg/kg
ED90 [7]: 1.7 mg/kg
inhibition in vivo at 3.3 mg/kg [8]: 11.9%
Activity [9]: Non-toxic
Activity [10]: 14.3%
inhibition in vivo at 5 mg/kg [11]: > 30%
inhibition in vivo at 50 mg/kg [12]: 1%
Activity [13]: Non-toxic
inhibition in vivo at 5 mg/kg [14]: 0%
inhibition in vivo at 50 mg/kg [15]: 100%
IC50 [16]: < 100 nM
inhibition in vivo at 100 mg/kg [17]: 0%
inhibition in vivo at 1.1 mg/kg [18]: 58.6%
IC50 [19]: 100 nM
Activity [20]: Non-toxic
inhibition in vivo at 1.1 mg/kg [21]: 75%
inhibition in vivo at 200 mg/kg [22]: 100%
inhibition in vivo at 10 mg/kg [23]: 0.4%
inhibition in vivo at 10 mg/kg [24]: 75%
Activity [25]: Toxic
Activity [26]: 56.3%
Activity [27]: 24.3 days
